Measured values published in ChEMBL document CHEMBL3091450, “Melosuavines A-H, cytotoxic bisindole alkaloid derivatives from Melodinus suaveolens” (J Nat Prod, 2013).

How the values were obtained:
Format in all cases: functional, cell-based
SW480 = experiment: Cytotoxicity against human SW480 cells after 48 hrs by MTT assay; details: SW480, 48 h
Summary of the method: (§1)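 Cells kept in RPMI-1640 or DMEM with 10% FBS, 37 °C, 5% CO2. Adherent lines plated and left 12 h to attach; suspension cells (HL-60) plated at 1 × 10^5 cells/mL just before dosing. Compounds in DMSO at 0.064, 0.32, 1.6, 8 and 40 μM, triplicate wells, 48 h; cisplatin positive control. MTT viability read-out, IC50 by Reed and Muench method.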

MCF7 = experiment: Cytotoxicity against human MCF7 cells after 48 hrs by MTT assay; details: MCF7, 48 h; summary of the method: as §1
HL-60 = experiment: Cytotoxicity against human HL60 cells after 48 hrs by MTT assay; details: HL-60, 48 h; summary of the method: as §1
A549 = experiment: Cytotoxicity against human A549 cells after 48 hrs by MTT assay; details: A549, 48 h; summary of the method: as §1
[1] = Cytotoxicity against human […] cells after 48 hrs by MTT assay; summary of the method: as §1

SMILES | IC50 (SW480) | IC50 (MCF7) | IC50 (HL-60) | IC50 (A549) | IC50 [1]
CC[C@]12C=CCN3CCc4c(n(c5ccccc45)[C@@H](c4cc5c(cc4O)NC4=C(C(=O)OC)C[C@]6(CC)C=CCN7CC[C@@]45[C@@H]76)C1)[C@@H]32 | 9.7 µM | 9.5 µM | 3.6 µM | 14.3 µM | 10 µM
CC[C@]12C=CCN3CCc4c(n(c5ccccc45)[C@@H](c4cc5c(cc4OC)NC4=C(C(=O)OC)C[C@]6(CC)C=CCN7CC[C@@]45[C@@H]76)C1)[C@@H]32 (relative stereo) | > 40 µM | > 40 µM | > 40 µM | > 40 µM | > 40 µM
C=C[C@]12C=C[C@H](c3cc4c(cc3O)NC3=C(C(=O)OC)C[C@]5(CC)C=CCN6CC[C@@]34[C@@H]65)N3CC[C@@]4(c5ccccc5NC(=O)[C@]4(C(=O)OC)C1)[C@@H]32 (relative stereo) | 9.8 µM | 11.6 µM | 2.6 µM | 11 µM | 5.9 µM
C=C[C@]12C=C[C@@H](c3cc4c(cc3O)NC3=C(C(=O)OC)C[C@]5(CC)C=CCN6CC[C@@]34[C@@H]65)N3CC[C@@]4(c5ccccc5NC(=O)[C@]4(C(=O)OC)C1)[C@@H]32 (relative stereo) | 2.9 µM | 6.1 µM | 2.8 µM | 8.9 µM | 3.1 µM
C=C[C@]12C=CCN3[C@@H](c4cc5c(cc4O)NC4=C(C(=O)OC)C[C@]6(CC)C=CCN7CC[C@@]45[C@@H]76)C[C@@]4(c5ccccc5NC(=O)[C@]4(C(=O)OC)C1)[C@@H]32 (relative stereo) | > 40 µM | > 40 µM | 17.6 µM | > 40 µM | 29 µM
CC[C@]12C=CCN3CC[C@]4(C(=C(C(=O)OC)C1)Nc1cc(O)c([C@@H]5[C@@H]6O[C@@H]6[C@@]6(CC)CC(C(=O)OC)=C7Nc8cc(O)ccc8[C@@]78CCN5[C@@H]68)cc14)[C@@H]32 (relative stereo) | 14.4 µM | 11.6 µM | 5.5 µM | 9.7 µM | 13.8 µM
CC[C@]12C=CCN3CC[C@]4(C(=C(C(=O)OC)C1)Nc1cc(O)c([C@H]5C=C[C@@]6(CC)CC(C(=O)OC)=C7Nc8cc(O)ccc8[C@@]78CCN5[C@@H]68)cc14)[C@@H]32 (relative stereo) | 12.5 µM | 10.7 µM | 4.8 µM | 12.4 µM | 12.6 µM
CC[C@]12C=CCN3CC[C@]4(C(=C(C(=O)OC)C1)Nc1cc(O)c([C@@H]5C=C[C@@]6(CC)CC(C(=O)OC)=C7Nc8cc(O)ccc8[C@@]78CCN5[C@@H]68)cc14)[C@@H]32 (relative stereo) | 4 µM | 6.6 µM | 3.5 µM | 7.5 µM | 3.6 µM
CC[C@]12C=CCN3CC[C@]4(C(=C(C(=O)OC)C1)Nc1cc(O)c([C@@H]5[C@@H]6O[C@@H]6[C@]67CC[C@@]8(Nc9ccccc9[C@@]89CCN5[C@@H]69)[C@H](C(=O)OC)C7)cc14)[C@@H]32 (relative stereo) | > 40 µM | > 40 µM | > 40 µM | > 40 µM | > 40 µM
CC[C@]12C=CCN3CC[C@]4(C(=C(C(=O)OC)C1)Nc1cc(O)c([C@@H]5C[C@]67c8ccccc8N[C@@]68CC[C@]6(C=CCN5[C@@H]67)C[C@H]8C(=O)OC)cc14)[C@@H]32 (relative stereo) | 3.8 µM | 9.5 µM | 1 µM | 3.4 µM | 3.1 µM
